According to ChEMBL document CHEMBL1131610, “3-Deoxy-D-myo-inositol 1-phosphate, 1-phosphonate, and ether lipid analogues as inhibitors of phosphatidylinositol-3-kinase signaling and cancer cell growth” (J Med Chem, 1998):
Each block holds one compound with its values, some of them ahead of it.

Columns and labels:
HT-29 = experiment: Inhibition of HT-29 colon carcinoma cell proliferation after continuous 7-day exposure; assay type: functional, cell-based; conditions: Homo sapiens, HT-29, 168 h
Summary of the method: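 HT-29 colon carcinoma cells were grown as colonies in soft agarose with continuous 7-day drug exposure, and inhibition of colony formation was scored.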

[1] = Inhibition of bovine brain Phosphatidylinositol 3-kinase; parameters: species or system Bos taurus
[2] = Inhibition of bovine brain Phosphatidylinositol 3-kinase (inactive); parameters: species or system Bos taurus
[3] = tested on: Phosphoinositide specific phospholipase C (Bos taurus); experiment: In vitro inhibitory activity against bovine Phosphoinositide specific phospholipase C (PI-PLC); N/A= not active, with <20% inhibition at 100 uM
Mus musculus [4] = experiment: In vivo antitumor activity in mice implanted subcutaneously with HT-29 human colon adenocarcinoma cells at a dose of 250 mg/kg (qd 4-7), injected intraperitoneally and evaluated for %T/C; assay type: functional
Summary of the method: (§1)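 scid mice were implanted subcutaneously with 10⁷ HT-29 human colon adenocarcinoma cells, 8 mice per group. Beginning 4 days after inoculation, each mouse got 4 daily intraperitoneal injections (days 4–7) of compound suspended in 3% EtOH, 3% Tween 20, 0.9% NaCl. Tumor volume was measured with calipers on day 10 and reported as mean with SE. T/C (%) is treated versus control volume, and significance was tested by Student's test.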

Mus musculus [5] = experiment: In vivo antitumor activity in mice implanted with human colon adenocarcinoma cells at a dose of 250 mg/kg (qd 4-7), injected intraperitoneally and evaluated for tumor volume on day 10; assay type: functional; conditions: route intraperitoneal; summary of the method: as §1
[6] = In vivo antitumor activity in mice implanted with human colon adenocarcinoma cells at a dose of 500 mg/kg (qd 4-7), injected intraperitoneally and evaluated for tumor volume on day 10; Lethal; assay type: organism-based; parameters: dose 500 mg/kg, route intraperitoneal; conditions: mouse, ip
Mus musculus [7] = experiment: In vivo antitumor activity in mice implanted with human colon adenocarcinoma cells at a dose of 100 mg/kg (qd 4-7), injected intraperitoneally and evaluated for tumor volume on day 10; assay type: functional; conditions: route intraperitoneal; summary of the method: as §1
Mus musculus [8] = experiment: In vivo antitumor activity in mice implanted with human colon adenocarcinoma cells at a dose of 150 mg/kg (qd 4-7), injected intraperitoneally and evaluated for tumor volume on day 10; assay type: functional; conditions: route intraperitoneal; summary of the method: as §1
Mus musculus [9] = experiment: In vivo antitumor activity in mice implanted with human colon adenocarcinoma cells at a dose of 50 mg/kg (qd 4-7), injected intraperitoneally and evaluated for tumor volume on day 10; assay type: functional; conditions: route intraperitoneal; summary of the method: as §1
Mus musculus [10] = experiment: In vivo antitumor activity in mice implanted subcutaneously with 10^7 HT-29 human colon adenocarcinoma cells at a dose of 100 mg/kg (qd 4-7), injected intraperitoneally and evaluated for %T/C; assay type: functional; summary of the method: as §1
Mus musculus [11] = experiment: In vivo antitumor activity in mice implanted subcutaneously with 10^7 HT-29 human colon adenocarcinoma cells at a dose of 50 mg/kg (qd 4-7), injected intraperitoneally and evaluated for %T/C.; assay type: functional; summary of the method: as §1
Mus musculus [12] = experiment: In vivo antitumor activity in mice implanted with human colon adenocarcinoma cells at a dose of 150 mg/kg (qd 4-7), injected intraperitoneally and evaluated for %T/C; assay type: functional; conditions: route intraperitoneal; summary of the method: as §1

IC50 (HT-29): 37 µM
IC50 [1]: 30 µM
Structure (SMILES): CCCCCCCCCCCCCCCC(=O)OC[C@H](COP(=O)(O)O[C@@H]1[C@H](O)[C@@H](F)[C@@H](O)[C@H](O)[C@@H]1O)OC(=O)CCCCCCCCCCCCCCC

IC50 (HT-29): 10 µM
IC50 [2]: Not Active
IC50 [3]: Not Active
Structure (SMILES): CCCCCCCCCCCCCCCC(=O)OC[C@H](CCP(=O)(O)O[C@H]1[C@@H](O)[C@@H](O)[C@H](O)C[C@H]1O)OC(=O)CCCCCCCCCCCCCCC

Structure (SMILES): CCCCCCCCCCCCCCCC(=O)OC[C@H](COP(=O)(O)O[C@H]1[C@@H](O)[C@@H](O)[C@H](O)C[C@H]1O)OC(=O)CCCCCCCCCCCCCCC
IC50 (HT-29): 35 µM
T/C (Mus musculus [4]): 111.1%
Tumor volume (Mus musculus [5]): 0.3 cm*3
IC50 [1]: > 250 µM
Tumor volume [6]: Lethal

IC50 (HT-29): 45 µM
IC50 [1]: 5.3 µM
Structure (SMILES): CCCCCCCCCCCCCCCCCCOC[C@H](CCP(=O)(O)O[C@H]1[C@@H](O)[C@@H](O)[C@H](O)C[C@H]1O)OC

IC50 (HT-29): 2.1 µM
IC50 [1]: 2.5 µM
Structure (SMILES): CCCCCCCCCCCCCCCCCCOC[C@H](COP(=O)(O)O[C@H]1[C@@H](O)[C@@H](O)[C@H](O)C[C@H]1O)OC
Tumor volume (Mus musculus [7]): 0.32 cm*3
Tumor volume (Mus musculus [8]): 0.09 cm*3
Tumor volume (Mus musculus [9]): 0.28 cm*3
T/C (Mus musculus [10]): 118%
T/C (Mus musculus [11]): 103.7%
T/C (Mus musculus [12]): 33.3%
